According to ChEMBL document CHEMBL1764949, “Microbial transformation of (+)-nootkatone and the antiproliferative activity of its metabolites” (2011):
Values after ≈ are worked out from the molar mass of the structure shown.

Columns and labels:
[1] = system: HL-60; test: Antiproliferative activity against human HL60 cells by MTT assay; type: functional; conditions: read-out: ID50 (the source's name)
Procedure, shortened: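 HL-60 promyelocytic leukemia cells in suspension in RPMI 1640 with 10% FBS, 2 mM glutamine, 1 mM pyruvate, glucose, antibiotics, 37 °C, 5% CO₂. Plated 10⁴ cells/well 24 h before dosing. Exposed 72 h to 0.1–100 µg/ml, ethanol vehicle. MTT (5 mg/ml stock) added for the last 3–4 h. SDS/DMF lysis for 24 h, OD 570 nm. ID₅₀ mean ± SD. Triplicates, 3–5 experiments.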

[2] = system: A549; test: Antiproliferative activity against human A549 cells by […]; type: functional; conditions: read-out: ID50 (the source's name)
Procedure, shortened: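 A549 human lung adenocarcinoma cells grown at 37 °C, 5% CO₂ in RPMI 1640+Opti-MEM (1:1) with 5% FBS, 2 mM glutamine, penicillin/streptomycin. Plated 10⁴ cells/well 24 h before dosing. Exposed 72 h to 0.1–100 µg/ml, ethanol vehicle. Cold 50% TCA fixation at 4 °C for 1 h, 0.4% SRB stain, OD 540 nm. ID₅₀ per experiment, mean ± SD. Triplicates, 3–5 experiments.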

Structure (SMILES): C[C@@H]1CC(=O)C=C2CC[C@@H]([C@@]3(C)CO3)C[C@]21C
- IC50 [1]: 27.6 µg/mL (≈ 118 µM)
- IC50 [2]: 167 µg/mL (≈ 713 µM)

Structure (SMILES): C=C(C)[C@@H]1C[C@@H](O)C2=CC(=O)C[C@@H](C)[C@]2(C)C1
- IC50 [1]: 25.7 µg/mL (≈ 110 µM)
- IC50 [2]: 62.7 µg/mL (≈ 268 µM)

Structure (SMILES): C=C(CO)[C@@H]1CCC2=CC(=O)C[C@@H](C)[C@]2(C)C1
- IC50 [1]: 4.4 µg/mL (≈ 18.8 µM)
- IC50 [2]: 36 µg/mL (≈ 154 µM)

Structure (SMILES): C[C@@H]1CC(=O)C=C2[C@H](O)C[C@H]([C@@]3(C)CO3)C[C@]21C
- IC50 [1]: 345 µg/mL (≈ 1380 µM)
- IC50 [2]: 289 µg/mL (≈ 1150 µM)

Structure (SMILES): C[C@@H]1CC(=O)C=C2CC[C@@H](C(C)(O)CO)C[C@]21C (some centres undefined)
- IC50 [1]: 284 µg/mL (≈ 1130 µM)
- IC50 [2]: 325 µg/mL (≈ 1290 µM)

Structure (SMILES): C[C@@H]1CC(=O)C=C2CC[C@](O)(C(C)(O)CO)C[C@]21C (some centres undefined)
- IC50 [1]: 25.8 µg/mL (≈ 96.1 µM)
- IC50 [2]: 290 µg/mL (≈ 1080 µM)

Structure (SMILES): C=C(C)[C@@H]1CCC2=CC(=O)C[C@@H](C)[C@]2(C)C1 [NOOTKATONE]
- IC50 [1]: 4.27 µg/mL (≈ 19.6 µM)
- IC50 [2]: 58.4 µg/mL (≈ 267 µM)
